How the values were obtained:
[1] = Binding affinity to human CD4 signal peptide expressed in CHO cells assessed as down-modulation of YFP-fused CD4 expression after 24 hrs by flow cytometric analysis; format: cell-based
Method in brief: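 CHO cells stably expressing human CD4 fused C-terminally to YFP, treated 24 h at 37 °C with 1:5 serial dilutions. Washed, fixed in 1% formaldehyde, flow cytometry with 488 nm excitation and YFP in FL-1. YFP median fluorescence as % of untreated cells after subtracting non-transfected background. IC50 = 50% decrease; mean ± SD, n ≥ 3.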

[2] = test system: Human immunodeficiency virus 1; assay: Antiviral activity against CXCR4 using HIV-1 NL4.3 infected in human MT4 cells assessed as reduction of viral replication preincubated for 15 mins with cells followed by viral infection measured after 4 days by MTS/PES method; format: functional, organism-based; settings: Human immunodeficiency virus 1, NL4.3, MT4
Method in brief: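 MT-4 T cells at 3.75×10⁵ cells/mL in RPMI 1640 with 10% FBS and 2 mM L-glutamine, exposed to compounds for 15 min, then infected with HIV-1 NL4.3 (30 pg/well) at 37 °C. After 4 days, viability by MTS/PES absorbance at 490 and 700 nm, used to derive IC50 for viral replication. Mean ± SD, n = 2 or 3.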

MT4 = assay: Cytotoxicity against human MT4 cells after 48 hrs by MTS/PES method; format: cell-based; settings: mt4, 48 h
Method in brief: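 MT-4 cells at 10⁴ per well in DMEM with 10% FBS and 10 mM HEPES, incubated with compounds 48 h at 37 °C. Viability by MTS/PES; CC50 taken as the concentration reducing viability by 50%.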

CHO = assay: Binding affinity to human CD4 signal peptide expressed in CHO cells assessed as down-modulation of YFP-fused CD4 expression at 50 uM after 24 hrs by flow cytometric analysis; format: cell-based
Method in brief: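 Stably CD4-YFP-expressing CHO cells, 24 h at 37 °C, 50 μM as the highest concentration tested. Washed, fixed in 1% formaldehyde, YFP read by flow cytometry (488 nm, FL-1). Median fluorescence versus untreated cells, background of non-transfected cells subtracted. Given as % CD4 down-modulation at 50 μM.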

| Structure (SMILES) | IC50 [1] [µM] | pIC50 [1] | IC50 [2] [µM] | CC50 (MT4) [µM] | Activity (CHO) [%] |
| --- | --- | --- | --- | --- | --- |
| C=C1CN(S(=O)(=O)c2ccc(C)cc2)CCCN(Cc2ccccc2)CCCN(S(=O)(=O)c2ccc(F)cc2)C1.Cl | 0.92 | 6.04 | 4.66 | > 150 | – |
| C=C1CN(S(=O)(=O)c2ccc(C)cc2)CCCN(Cc2ccccc2)CCCN(S(=O)(=O)c2ccc(OC)cc2)C1.Cl | 0.29 | 6.54 | 0.55 | > 150 | – |
| C=C1CN(S(=O)(=O)c2ccc(C)cc2)CCCN(Cc2ccccc2)CCCN(S(=O)(=O)c2cccc(N)c2)C1.Cl | 1.02 | 5.99 | 6.22 | > 150 | – |
| C=C1CN(S(=O)(=O)c2ccc(C)cc2)CCCN(Cc2ccccc2)CCCN(S(=O)(=O)c2ccc(N(C)C)cc2)C1.Cl | 0.17 | 6.77 | 0.62 | > 150 | – |
| C=C1CN(S(=O)(=O)c2ccc(C)cc2)CCCN(CC2CCCCC2)CCCN(S(=O)(=O)c2ccc(OC)cc2)C1 | 0.15 | – | 0.49 | 99 | – |
| C=C1CN(C(=O)c2ccc(N)cc2)CCCN(Cc2ccccc2)CCCN(S(=O)(=O)c2ccc(C)cc2)C1 | > 50 | – | > 10 | 13.7 | – |
| C=C1CN(S(=O)(=O)c2ccc(C)cc2)CCCN(Cc2ccccc2)CCCN(S(=O)(=O)c2ccc(OC(=S)N(C)C)cc2)C1.Cl | 6.28 | 5.2 | > 50 | 106 | – |
| C=C1CN(S(=O)(=O)c2ccc(C)cc2)CCCN(Cc2ccccc2)CCCN(S(=O)(=O)c2ccn(C)c2)C1.Cl | 3.17 | 5.5 | > 50 | > 150 | – |
| C=C1CN(C(=O)c2ccc(OC)cc2)CCCN(Cc2ccccc2)CCCN(S(=O)(=O)c2ccc(C)cc2)C1 | 4.22 | – | 3.86 | 23.6 | – |
| C=C1CN(S(=O)(=O)c2ccccc2)CCCN(Cc2ccccc2)CCCN(S(=O)(=O)c2ccc(C)cc2)C1.Cl | 1.46 | 5.84 | > 50 | > 150 | – |
| C=C1CN(S(=O)(=O)c2ccc(C)cc2)CCCN(Cc2ccccc2)CCCN(S(=O)(=O)c2ccc([N+](=O)[O-])cc2)C1.Cl | 5.25 | 5.28 | 35.9 | > 150 | – |
| C=C1CN(S(=O)(=O)c2ccc(C)cc2)CCCN(Cc2ccccc2)CCCN(S(=O)(=O)c2ccc(OC)c(OC)c2)C1.Cl | 0.31 | 6.51 | 0.86 | > 150 | – |
| C=C1CN(S(=O)(=O)c2ccc(C)cc2)CCCN(CC2CCCCC2)CCCN(S(=O)(=O)c2ccc(-n3cccc3)cc2)C1 | 0.18 | – | 1.25 | 48 | – |
| C=C1CN(S(=O)(=O)c2ccc(C)cc2)CCCN(CC2CCCCC2)CCCN(S(=O)(=O)c2ccc(N3CCOCC3)cc2)C1 | 0.13 | – | 0.36 | > 150 | – |
| C=C1CNCCCN(Cc2ccccc2)CCCN(S(=O)(=O)c2ccc(C)cc2)C1 | > 50 | – | – | > 150 | 20 |
| C=C1CN(S(=O)(=O)c2ccc(C)cc2)CCCN(CC2CCCCC2)CCCN(S(=O)(=O)c2ccc(O)cc2)C1 | 1.14 | – | – | > 150 | – |
| C=C1CN(S(=O)(=O)c2ccc(C)cc2)CCCN(CC2CCCCC2)CCCN(S(=O)(=O)c2ccc(OCCCC)cc2)C1 | 1.1 | – | 1.95 | 13.2 | – |
| C=C1CN(S(=O)(=O)c2ccc(C)cc2)CCCN(CC2CCCCC2)CCCN(S(=O)(=O)c2ccc(OCC)cc2)C1 | 0.19 | – | 0.62 | 19.6 | – |
| C=C1CN(S(=O)(=O)c2ccc(C)cc2)CCCN(Cc2ccccc2)CCCN(S(=O)(=O)c2ccccc2[N+](=O)[O-])C1.Cl | 0.7 | 6.15 | 27.7 | > 150 | – |
| C=C1CN(S(=O)(=O)c2ccc(C)cc2)CCCN(Cc2ccccc2)CCCN(S(=O)(=O)c2ccc(O)cc2)C1.Cl | 3.58 | 5.45 | 2.84 | 13.6 | – |

| Structure (SMILES) | IC50 [1] [µM] | pIC50 [1] | IC50 [2] [µM] | CC50 (MT4) [µM] | Activity (CHO) [%] |
| --- | --- | --- | --- | --- | --- |
| C=C1CN(S(=O)(=O)c2ccc(C)cc2)CCCN(Cc2ccccc2)CCCN(S(=O)(=O)c2cccc(N(C)C)c2)C1.Cl | 0.79 | 6.1 | > 50 | > 150 | – |
| C=C1CN(S(=O)(=O)c2ccc(C)cc2)CCCN(CC2CCCCC2)CCCN(S(=O)(=O)c2ccc(OCCCN)cc2)C1 | > 50 | – | – | 11.6 | – |
| C=C1CN(S(=O)(=O)c2ccc(C)cc2)CCCN(Cc2ccccc2)CCCN(S(=O)(=O)c2ccc(N)cc2)C1.Cl | 2.42 | 5.62 | 7.72 | 63.4 | – |
| C=C1CN(S(=O)(=O)c2ccc(C)cc2)CCCN(Cc2ccccc2)CCCN(S(=O)(=O)c2ccc3c(c2)OCO3)C1.Cl | 1.06 | 5.97 | 14.2 | > 150 | – |
| C=C1CN(S(=O)(=O)c2ccc(C)cc2)CCCN(CC2CCCCC2)CCCN(S(=O)(=O)c2ccc(N)cc2)C1 | 1 | – | > 10 | 10.6 | – |
| C=C1CN(S(=O)(=O)c2ccc(C)cc2)CCCN(Cc2ccccc2)CCCN(S(=O)(=O)N(C)C)C1 | 1.58 | – | 12.8 | > 150 | – |
| C=C1CN(S(=O)(=O)c2ccc(C)cc2)CCCN(Cc2ccccc2)CCCN(S(=O)(=O)c2ccc(C)cc2)C1 | – | 6.4 | – | – | – |
| C=C1CN(S(=O)(=O)c2ccc(C)cc2)CCCN(Cc2ccccc2)CCCN(S(=O)(=O)c2ccc(OC(F)(F)F)cc2)C1.Cl | 1.2 | 5.92 | 3.26 | > 150 | – |
| C=C1CN(S(=O)(=O)c2ccc(C)cc2)CCCN(Cc2ccccc2)CCCN(S(=O)(=O)N2CCOCC2)C1.Cl | 1.08 | 5.97 | 8.99 | > 150 | – |
| C=C1CN(S(=O)(=O)c2ccc(C)cc2)CCCN(Cc2ccccc2)CCCN(S(=O)(=O)c2ccc(SC)cc2)C1.Cl | 0.23 | 6.64 | 1.44 | > 150 | – |
| C=C1CN(S(=O)(=O)c2ccc(C)cc2)CCCN(Cc2ccccc2)CCCN(S(=O)(=O)c2ccc3ccccc3c2)C1.Cl | 0.55 | 6.26 | 1.35 | > 150 | – |
| C=C1CN(S(=O)(=O)c2ccc(C)cc2)CCCN(Cc2ccccc2)CCCN(S(=O)(=O)c2ccccc2N)C1.Cl | 2.12 | 5.66 | 6.93 | 70.3 | – |
| C=C1CN(C(=O)c2ccc([N+](=O)[O-])cc2)CCCN(Cc2ccccc2)CCCN(S(=O)(=O)c2ccc(C)cc2)C1 | > 50 | – | > 50 | > 150 | 39 |
| C=C1CN(S(=O)(=O)c2ccc(C)cc2)CCCN(Cc2ccccc2)CCCN(S(=O)(=O)c2ccc(OC)cc2OC)C1.Cl | 1.35 | 5.87 | 7 | > 150 | – |
| C=C1CN(C(=O)c2ccccc2)CCCN(Cc2ccccc2)CCCN(S(=O)(=O)c2ccc(C)cc2)C1 | 7.32 | – | > 10 | 15.8 | – |
| C=C1CN(S(=O)(=O)c2ccc(C)cc2)CCCN(CC2CCCCC2)CCCN(S(=O)(=O)c2ccc(N(C)C)cc2)C1 | 0.063 | – | 0.18 | 44 | – |
| C=C1CN(C(=O)c2ccc(C)cc2)CCCN(Cc2ccccc2)CCCN(S(=O)(=O)c2ccc(C)cc2)C1 | 3.78 | – | 3.95 | 19.9 | – |
| C=C1CN(S(=O)(=O)c2ccc(C)cc2)CCCN(Cc2ccccc2)CCCN(S(=O)(=O)c2cccc([N+](=O)[O-])c2)C1.Cl | 2.02 | 5.69 | > 50 | > 150 | – |
| C#CCOc1ccc(S(=O)(=O)N2CCCN(Cc3ccccc3)CCCN(S(=O)(=O)c3ccc(C)cc3)CC(=C)C2)cc1.Cl | 0.46 | 6.34 | 0.55 | > 150 | – |
| C=C1CN(S(=O)(=O)c2ccc(C)cc2)CCCN(CC2CCCCC2)CCCN(S(=O)(=O)c2ccc(OCCCN3C(=O)c4ccccc4C3=O)cc2)C1 | 0.75 | – | – | 32.2 | – |
